Tested on: U2OS
Experiment: Multiplex assay against U2OS
Type: toxicity, cell-based
Details: human
Method in brief: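 Hoechst33342, BioTracker Green Microtubule Cytoskeleton Dye, MitoTracker Red and Annexin V Alexa Fluor 680 were added to live cells at seeding, and imaging on a CQ1 microscope at 37°C and 5% CO2 followed compound addition. Gating by CellPathfinder machine learning separated cells into Hoechst high-intensity objects or normal cells, then normal cells into healthy, pyknosed or fragmented nuclei, then pyknosed cells into mitotic or apoptotic. Per cents of healthy-nucleus cells are reported for the tubulin, mitochondrial-mass and membrane-permeability phenotypes.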

[1] = 12 h, 1 µM, compound concentration 1 uM, replicate 1
[2] = 12 h, 1 µM, compound concentration 1 uM, replicate 2
[3] = 12 h, 10 µM, compound concentration 10 uM, replicate 1
[4] = 12 h, 10 µM, compound concentration 10 uM, replicate 2
[5] = 24 h, 1 µM, compound concentration 1 uM, replicate 1
[6] = 24 h, 1 µM, compound concentration 1 uM, replicate 2
[7] = 24 h, 10 µM, compound concentration 10 uM, replicate 1
[8] = 24 h, 10 µM, compound concentration 10 uM, replicate 2
[9] = 48 h, 1 µM, compound concentration 1 uM, replicate 1
[10] = 48 h, 1 µM, compound concentration 1 uM, replicate 2
[11] = 48 h, 10 µM, compound concentration 10 uM, replicate 1
[12] = 48 h, 10 µM, compound concentration 10 uM, replicate 2

Cc1nn(C)c2nc(NNC(=O)Nc3cc(Cl)nc(Cl)c3)cc(C(C)C)c12
Population Apoptotic (%) [1]: 76% | Population Fragmented Nuclei (%) [1]: 23% | Population Healthy Nuclei (%) [1]: 66% | Population Hoechst High Intensity Objects (%) [1]: 1% | Population Membrane Permeable-Phenotype (%) [1]: 5% | Population Mitochondria Different-Phenotype (%) [1]: 3% | Population Mitotic Cells (%) [1]: 24% | Population Normal (%) [1]: 98% | Population Pyknosed Nuclei (%) [1]: 9% | Population Tubulin-Different-Phenotype (%) [1]: 2% | Total Cell Count [1]: 268 | Population Apoptotic (%) [2]: 72% | Population Fragmented Nuclei (%) [2]: 14% | Population Healthy Nuclei (%) [2]: 76% | Population Hoechst High Intensity Objects (%) [2]: 2% | Population Membrane Permeable-Phenotype (%) [2]: 10% | Population Mitochondria Different-Phenotype (%) [2]: 7% | Population Mitotic Cells (%) [2]: 27% | Population Normal (%) [2]: 97% | Population Pyknosed Nuclei (%) [2]: 8% | Population Tubulin-Different-Phenotype (%) [2]: 7% | Total Cell Count [2]: 131 | Population Apoptotic (%) [3]: 77% | Population Fragmented Nuclei (%) [3]: 21% | Population Healthy Nuclei (%) [3]: 56% | Population Hoechst High Intensity Objects (%) [3]: 7% | Population Membrane Permeable-Phenotype (%) [3]: 75% | Population Mitochondria Different-Phenotype (%) [3]: 46% | Population Mitotic Cells (%) [3]: 22% | Population Normal (%) [3]: 92% | Population Pyknosed Nuclei (%) [3]: 21% | Population Tubulin-Different-Phenotype (%) [3]: 80% | Total Cell Count [3]: 222 | Population Apoptotic (%) [4]: 47% | Population Fragmented Nuclei (%) [4]: 15% | Population Healthy Nuclei (%) [4]: 63% | Population Hoechst High Intensity Objects (%) [4]: 4% | Population Membrane Permeable-Phenotype (%) [4]: 57% | Population Mitochondria Different-Phenotype (%) [4]: 63% | Population Mitotic Cells (%) [4]: 52% | Population Normal (%) [4]: 95% | Population Tubulin-Different-Phenotype (%) [4]: 77% | Total Cell Count [4]: 104 | Population Apoptotic (%) [5]: 80% | Population Fragmented Nuclei (%) [5]: 20% | Population Healthy Nuclei (%) [5]: 71% | Population Hoechst High Intensity Objects (%) [5]: 0% | Population Membrane Permeable-Phenotype (%) [5]: 4% | Population Mitochondria Different-Phenotype (%) [5]: 2% | Population Mitotic Cells (%) [5]: 19% | Population Normal (%) [5]: 99% | Population Pyknosed Nuclei (%) [5]: 8% | Population Tubulin-Different-Phenotype (%) [5]: 1% | Total Cell Count [5]: 328 | Population Apoptotic (%) [6]: 93% | Population Fragmented Nuclei (%) [6]: 17% | Population Healthy Nuclei (%) [6]: 73% | Population Hoechst High Intensity Objects (%) [6]: 2% | Population Membrane Permeable-Phenotype (%) [6]: 9% | Population Mitochondria Different-Phenotype (%) [6]: 4% | Population Mitotic Cells (%) [6]: 6% | Population Normal (%) [6]: 97% | Population Pyknosed Nuclei (%) [6]: 9% | Population Tubulin-Different-Phenotype (%) [6]: 4% | Total Cell Count [6]: 168 | Population Apoptotic (%) [7]: 78% | Population Fragmented Nuclei (%) [7]: 19% | Population Healthy Nuclei (%) [7]: 49% | Population Hoechst High Intensity Objects (%) [7]: 5% | Population Membrane Permeable-Phenotype (%) [7]: 69% | Population Mitochondria Different-Phenotype (%) [7]: 58% | Population Mitotic Cells (%) [7]: 21% | Population Normal (%) [7]: 94% | Population Pyknosed Nuclei (%) [7]: 31% | Population Tubulin-Different-Phenotype (%) [7]: 77% | Total Cell Count [7]: 218 | Population Apoptotic (%) [8]: 69% | Population Fragmented Nuclei (%) [8]: 16% | Population Healthy Nuclei (%) [8]: 61% | Population Hoechst High Intensity Objects (%) [8]: 2% | Population Membrane Permeable-Phenotype (%) [8]: 42% | Population Mitochondria Different-Phenotype (%) [8]: 51% | Population Mitotic Cells (%) [8]: 30% | Population Normal (%) [8]: 97% | Population Pyknosed Nuclei (%) [8]: 21% | Population Tubulin-Different-Phenotype (%) [8]: 57% | Total Cell Count [8]: 110 | Population Apoptotic (%) [9]: 88% | Population Fragmented Nuclei (%) [9]: 17% | Population Healthy Nuclei (%) [9]: 75% | Population Hoechst High Intensity Objects (%) [9]: 2% | Population Membrane Permeable-Phenotype (%) [9]: 4% | Population Mitochondria Different-Phenotype (%) [9]: 3% | Population Mitotic Cells (%) [9]: 11% | Population Normal (%) [9]: 97% | Population Pyknosed Nuclei (%) [9]: 7% | Population Tubulin-Different-Phenotype (%) [9]: 2% | Total Cell Count [9]: 504 | Population Apoptotic (%) [10]: 86% | Population Fragmented Nuclei (%) [10]: 21% | Population Healthy Nuclei (%) [10]: 65% | Population Hoechst High Intensity Objects (%) [10]: 1% | Population Membrane Permeable-Phenotype (%) [10]: 8% | Population Mitochondria Different-Phenotype (%) [10]: 4% | Population Mitotic Cells (%) [10]: 13% | Population Normal (%) [10]: 98% | Population Pyknosed Nuclei (%) [10]: 12% | Population Tubulin-Different-Phenotype (%) [10]: 5% | Total Cell Count [10]: 247 | Population Apoptotic (%) [11]: 83% | Population Fragmented Nuclei (%) [11]: 24% | Population Healthy Nuclei (%) [11]: 43% | Population Hoechst High Intensity Objects (%) [11]: 9% | Population Membrane Permeable-Phenotype (%) [11]: 51% | Population Mitochondria Different-Phenotype (%) [11]: 46% | Population Mitotic Cells (%) [11]: 16% | Population Normal (%) [11]: 90% | Population Pyknosed Nuclei (%) [11]: 32% | Population Tubulin-Different-Phenotype (%) [11]: 49% | Total Cell Count [11]: 244 | Population Apoptotic (%) [12]: 80% | Population Healthy Nuclei (%) [12]: 48% | Population Hoechst High Intensity Objects (%) [12]: 6% | Population Mitochondria Different-Phenotype (%) [12]: 63% | Population Mitotic Cells (%) [12]: 20% | Population Normal (%) [12]: 93% | Population Pyknosed Nuclei (%) [12]: 27% | Population Tubulin-Different-Phenotype (%) [12]: 57% | Total Cell Count [12]: 115

— ChEMBL document CHEMBL5058577, “EUbOPEN Chemogenomics Library 2 (Multiplex)” (2022)
